Converted amounts (≈) assume the structure as drawn. Bounds are passed on as bounds.

For test [1], the system named is Mycobacterium tuberculosis. Nature of the test: Antimycobacterial activity against Mycobacterium tuberculosis H37Rv by Lowenstein-Jensen slope method. The format is functional. Conditions: for MIC: Mycobacterium tuberculosis, H37Rv.
Test [2] concerns Staphylococcus aureus. In words: Antibacterial activity against Staphylococcus aureus MTCC 96 by conventional broth microdilution method. Format: functional. Background: In broth dilution the organism is exposed to a series of concentrations in liquid medium.
Test [3] concerns Streptococcus pyogenes. Nature of the test: Antibacterial activity against Streptococcus pyogenes MTCC 442 by conventional broth microdilution method. Format: functional.
Test [4] concerns Escherichia coli. Nature of the test: Antibacterial activity against Escherichia coli MTCC 443 by conventional broth microdilution method. Format: functional.
Test [5] concerns Pseudomonas aeruginosa. Nature of the test: Antibacterial activity against Pseudomonas aeruginosa MTCC 1688 by conventional broth microdilution method. The format is functional.
Test [6] deals with Candida albicans. Nature of the test: Antifungal activity against Candida albicans MTCC 227 by conventional broth microdilution method. The format is functional.
Test [7] deals with Aspergillus niger. Nature of the test: Antifungal activity against Aspergillus niger MTCC 282 by conventional broth microdilution method. Format: functional.
The test system of test [8] is Aspergillus clavatus. In words: Antifungal activity against Aspergillus clavatus MTCC 1323 by conventional broth microdilution method. The format is functional.
In test [9] the test system is HeLa. In words: Cytotoxicity against human HeLa cells after 24 hrs incubation by MTT assay. Format: functional, cell-based. An outline of the steps:
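HeLa cells (1.0 × 10⁴) were exposed to a range of test compound concentrations for 24 h at 37 °C under 5% CO₂. MTT was then added, the supernatant was discarded, and the formazan was dissolved in DMSO. Absorbance was read at 540 nm, and IC₅₀ was reported in µM.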

The test system of test [10] is Staphylococcus aureus. In words: Ratio of ciprofloxacin MIC to compound MIC for Staphylococcus aureus MTCC 96. The format is functional.
In test [11] the test system is Streptococcus pyogenes. In words: Ratio of ciprofloxacin MIC to compound MIC for Streptococcus pyogenes MTCC 442. The format is functional.
In test [12] the test system is Pseudomonas aeruginosa. Nature of the test: Ratio of ciprofloxacin MIC to compound MIC for Pseudomonas aeruginosa MTCC 1688. The format is functional.

As usually defined, the MIC is the smallest concentration in the dilution series that meets the test's criterion for growth inhibition. As for `N#CCCSC1=NC(c2ccc([N+](=O)[O-])cc2)=CC(c2cc3cc(Cl)ccc3nc2Cl)N1` (configuration not stated), the “inhibition (INH)” value in [1] amounted to 56%. Besides, the MIC is 1000 µg/mL (≈ 2060 µM) in [2]; 500 µg/mL (≈ 1030 µM) in test [3]; 500 µg/mL (≈ 1030 µM) in test [4]; 1000 µg/mL (≈ 2060 µM) in [5]; greater than 1000 µg/mL in [6]; greater than 1000 µg/mL in test [7]. For the same molecule, in [8], 1000 µg/mL (≈ 2060 µM) was the least that counted as inhibitory (MIC).

`N#CCCSC1=NC(c2cccc([N+](=O)[O-])c2)=CC(c2cc3cc(Cl)ccc3nc2Cl)N1` (configuration not stated): the “inhibition (INH)” value in test [1] came out at 38%. In addition, the MIC was 500 µg/mL (≈ 1030 µM) in [2]; 1000 µg/mL (≈ 2060 µM) in [3]; greater than 1000 µg/mL in [4]; 1000 µg/mL (≈ 2060 µM) in [5]; greater than 1000 µg/mL in test [6]; 500 µg/mL (≈ 1030 µM) in test [7]. In addition, the MIC in test [8] was greater than 1000 µg/mL.

As for `N#CCCSC1=NC(c2cccc(Br)c2)=CC(c2cc3cc(Cl)ccc3nc2Cl)N1` (configuration not stated), the “inhibition (INH)” value in test [1] was 66%. Moreover, the MIC in test [2] was 500 µg/mL (≈ 965 µM); in [3], 1000 µg/mL (≈ 1930 µM); in [4], greater than 1000 µg/mL; in [5], 1000 µg/mL (≈ 1930 µM); in test [6] it was greater than 1000 µg/mL; in test [7] it was 500 µg/mL (≈ 965 µM). Further, in test [8], the MIC stood at 1000 µg/mL (≈ 1930 µM).

Turning to `Cc1cccc(C2=CC(c3cc4cc(Cl)ccc4nc3Cl)NC(SCCC#N)=N2)c1` (configuration not stated), the “inhibition (INH)” value in [1] is given as 81%. The MIC in test [2] came out at 100 µg/mL (≈ 221 µM); in test [3], 100 µg/mL (≈ 221 µM); in [4], 250 µg/mL (≈ 551 µM); in test [5] it was 100 µg/mL (≈ 221 µM); in [6], 1000 µg/mL (≈ 2210 µM); in test [7], 500 µg/mL (≈ 1100 µM). The minimal inhibitory concentration (MIC) in test [8] was found to be 500 µg/mL (≈ 1100 µM).

On to `N#CCCSC1=NC(c2cccc(Cl)c2)=CC(c2cc3cc(Cl)ccc3nc2Cl)N1` (configuration not stated), for which the “inhibition (INH)” value in test [1] was determined as 62%. The MIC in [2] was 250 µg/mL (≈ 528 µM); in [3], 500 µg/mL (≈ 1060 µM); in [4] it was 1000 µg/mL (≈ 2110 µM); in test [5], 500 µg/mL (≈ 1060 µM); in [6], greater than 1000 µg/mL; in test [7], 500 µg/mL (≈ 1060 µM). Besides, the MIC in test [8] amounted to 1000 µg/mL (≈ 2110 µM).

Regarding `O=C(O)c1cn(C2CC2)c2cc(N3CCNCC3)c(F)cc2c1=O` [CIPROFLOXACIN], the MIC in test [2] was 50 µg/mL (≈ 151 µM); in test [3] it was 50 µg/mL (≈ 151 µM); in [4], 25 µg/mL (≈ 75.4 µM).

In the case of `N#CCCSC1=NC(c2cccc(O)c2)=CC(c2cc3cc(Cl)ccc3nc2Cl)N1` (configuration not stated), the “inhibition (INH)” value in test [1] is listed as 98%. The MIC in test [1] is 100 µg/mL (≈ 220 µM); in [2], 100 µg/mL (≈ 220 µM); in [3], 100 µg/mL (≈ 220 µM); in test [4], 125 µg/mL (≈ 275 µM); in test [5] it was 250 µg/mL (≈ 549 µM); in test [6] it was 500 µg/mL (≈ 1100 µM). For the same molecule, the MIC in test [7] and in test [8] was 250 µg/mL (≈ 549 µM) in each case.

Usually IC50 stands for the concentration that gives 50% inhibition. A low value points to inhibition by little substance. Regarding `Cc1ccc(C2=CC(c3cc4cc(Cl)ccc4nc3Cl)NC(SCCC#N)=N2)cc1` (configuration not stated), the “inhibition (INH)” value in [1] is recorded as 98%. The MIC was 3.12 µg/mL (≈ 6.88 µM) in test [1]; 25 µg/mL (≈ 55.1 µM) in test [2]; 25 µg/mL (≈ 55.1 µM) in test [3]; 50 µg/mL (≈ 110 µM) in test [4]; 50 µg/mL (≈ 110 µM) in test [5]; 500 µg/mL (≈ 1100 µM) in [6]. Also, the MIC in test [7] was determined as 500 µg/mL (≈ 1100 µM); in test [8], 250 µg/mL (≈ 551 µM). In addition, the concentration for half-maximal inhibition (IC50) in test [9] stood at 94.2 µM. In addition, the Ratio in test [10] and in test [11] was 2 in each case.

For the molecule `COC1=CC(=O)C[C@@H](C)[C@]12Oc1c(Cl)c(OC)cc(OC)c1C2=O` [GRISEOFULVIN], the MIC in test [6] came to 500 µg/mL (≈ 1420 µM); in test [7], 100 µg/mL (≈ 283 µM); in test [8] it was 100 µg/mL (≈ 283 µM).

As to `N#CCCSC1=NC(c2ccc(Cl)cc2)=CC(c2cc3cc(Cl)ccc3nc2Cl)N1` (configuration not stated), the “inhibition (INH)” value in [1] is listed as 42%. For the same molecule, the MIC in test [2] is 250 µg/mL (≈ 528 µM); in [3] it was 500 µg/mL (≈ 1060 µM); in test [4], 1000 µg/mL (≈ 2110 µM); in [5], 500 µg/mL (≈ 1060 µM); in [6] it was greater than 1000 µg/mL; in [7] it was 500 µg/mL (≈ 1060 µM). The molecule also came in with an MIC in test [8] of 1000 µg/mL (≈ 2110 µM).

Take `N#CCCSC1=NC(c2ccc(O)cc2)=CC(c2cc3cc(Cl)ccc3nc2Cl)N1` (configuration not stated): the “inhibition (INH)” value in test [1] was 99%. For the same molecule, the MIC was 3.12 µg/mL (≈ 6.85 µM) in [1]; 25 µg/mL (≈ 54.9 µM) in [2]; 12.5 µg/mL (≈ 27.5 µM) in test [3]; 50 µg/mL (≈ 110 µM) in [4]; 25 µg/mL (≈ 54.9 µM) in test [5]; 250 µg/mL (≈ 549 µM) in test [6]. Also, the MIC in test [7] and in [8] was 25 µg/mL (≈ 54.9 µM) in each case. Also, in [9], the IC50 was greater than 100 µM. For the same molecule, the Ratio in [10] is reported as 4; in [11], 4; in test [12], 2.

As for `N#CCCSC1=NC(c2ccc(Br)cc2)=CC(c2cc3cc(Cl)ccc3nc2Cl)N1` (configuration not stated), the “inhibition (INH)” value in test [1] came to 58%. Moreover, the MIC came to 250 µg/mL (≈ 482 µM) in test [2]; 500 µg/mL (≈ 965 µM) in test [3]; 1000 µg/mL (≈ 1930 µM) in [4]; 500 µg/mL (≈ 965 µM) in [5]; 500 µg/mL (≈ 965 µM) in test [6]; 1000 µg/mL (≈ 1930 µM) in test [7]. This molecule also had an MIC in test [8] of 500 µg/mL (≈ 965 µM).

Regarding `COc1ccc(C2=CC(c3cc4cc(Cl)ccc4nc3Cl)NC(SCCC#N)=N2)cc1` (configuration not stated), the “inhibition (INH)” value in test [1] was 99%. The MIC in test [1] is 0.2 µg/mL (≈ 0.426 µM); in [2], 12.5 µg/mL (≈ 26.6 µM); in [3], 25 µg/mL (≈ 53.3 µM); in test [4], 25 µg/mL (≈ 53.3 µM); in test [5], 25 µg/mL (≈ 53.3 µM); in test [6], 1000 µg/mL (≈ 2130 µM). The MIC in test [7] and in test [8] was 250 µg/mL (≈ 533 µM) throughout. In test [9], this molecule returned an IC50 greater than 100 µM. In addition, the Ratio in [10] and in test [11] was 4 throughout.

For the molecule `NNC(=O)c1ccncc1` [ISONIAZID], the MIC in [1] worked out at 0.2 µg/mL (≈ 1.46 µM).

Turning to `N#CCCSC1=NC(c2ccccc2)=CC(c2cc3cc(Cl)ccc3nc2Cl)N1` (configuration not stated), the “inhibition (INH)” value in [1] amounted to 62%. Further, the MIC in test [2] came to 100 µg/mL (≈ 228 µM); in test [3], 250 µg/mL (≈ 569 µM); in [4], 500 µg/mL (≈ 1140 µM); in [5], 250 µg/mL (≈ 569 µM); in [6], 1000 µg/mL (≈ 2280 µM); in test [7] it was 1000 µg/mL (≈ 2280 µM). Further, the MIC in test [8] amounted to 500 µg/mL (≈ 1140 µM).

With `N#CCCSC1=NC(c2cccc(F)c2)=CC(c2cc3cc(Cl)ccc3nc2Cl)N1` (configuration not stated), in test [1], the “inhibition (INH)” value was found to be 41%. The minimal inhibitory concentration (MIC) in test [2] is 125 µg/mL (≈ 273 µM); in [3], 250 µg/mL (≈ 547 µM); in [4] it was 500 µg/mL (≈ 1090 µM); in [5], 500 µg/mL (≈ 1090 µM); in test [6], 1000 µg/mL (≈ 2190 µM); in test [7], greater than 1000 µg/mL. For the same molecule, the MIC in test [8] was determined as 500 µg/mL (≈ 1090 µM).

For `COc1cccc(C2=CC(c3cc4cc(Cl)ccc4nc3Cl)NC(SCCC#N)=N2)c1` (configuration not stated), the “inhibition (INH)” value in test [1] is reported as 97%. The MIC was 12.5 µg/mL (≈ 26.6 µM) in test [1]; 50 µg/mL (≈ 107 µM) in test [2]; 100 µg/mL (≈ 213 µM) in [3]; 100 µg/mL (≈ 213 µM) in test [4]; 250 µg/mL (≈ 533 µM) in [5]; 500 µg/mL (≈ 1070 µM) in [6]. Besides, the MIC came to 500 µg/mL (≈ 1070 µM) in [7] and 100 µg/mL (≈ 213 µM) in test [8].

Regarding `N#CCCSC1=NC(c2ccc(F)cc2)=CC(c2cc3cc(Cl)ccc3nc2Cl)N1` (configuration not stated), the “inhibition (INH)” value in test [1] amounted to 69%. Besides, the MIC in test [2] is 500 µg/mL (≈ 1090 µM); in test [3], 500 µg/mL (≈ 1090 µM); in test [4], 1000 µg/mL (≈ 2190 µM); in test [5], greater than 1000 µg/mL; in [6], 1000 µg/mL (≈ 2190 µM); in [7], 1000 µg/mL (≈ 2190 µM). Besides, in test [8], the MIC amounted to 500 µg/mL (≈ 1090 µM).

Source of the values: ChEMBL document CHEMBL3297679, “Studies on molecular properties prediction, antitubercular and antimicrobial activities of novel quinoline based pyrimidine motifs” (Bioorg Med Chem Lett, 2014).
